This note sets out measurements from ChEMBL document CHEMBL1124988, “Synthesis and antimicrobial and cytotoxic activities of pyrrole-containing analogues of trichostatin A” (J Med Chem, 1990).

Data set [1] concerns Vesicular stomatitis virus. Nature of the data set: Effective dose required for antiviral activity against VSV virus. The data set is classed as functional. The following applies: read-out: ED50 (the source's name).
The next data set deals with unidentified adenovirus. Kind of data set: Effective dose required for antiviral activity against adeno virus. The data set is classed as functional. The note with it: read-out: ED50 (the source's name). Summed up: (§1)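 Plaque-reduction assay in Vero cells. Dose-response lines were drawn by linear regression, and ED50 is the concentration giving 50% fewer plaques than untreated, virus-infected controls.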

Data set [2] is described as follows: Toxic dose that reduced by 50% the number of cells with respect to untreated controls. It is filed as toxicity, cell-based. The following applies: chlorocebus sabaeus, Vero cells; read-out: TD50 (the source's name). Summed up: (§2)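 Exponentially growing Vero cells were exposed to a range of compound concentrations for three cell cycles (3 days) at 37 °C in 5% CO2. Viable cells were counted by hemocytometer in duplicate samples. MNTD is the highest concentration still allowing exponential growth. TD50 is the concentration halving cell number versus untreated controls.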

The next data set deals with Vero. Kind of data set: Maximum nontoxic dose that allow exponential cell growth for three cell cycles. It is filed as functional, Chlorocebus sabaeus. The method in brief: as §2
Data set [3] deals with African swine fever virus. Kind of data set: Effective dose required for antiviral activity against ASFV virus. It is filed as functional. The note with it: read-out: ED50 (the source's name).
The subject of another data set is Vaccinia virus. Kind of data set: Effective dose required for antiviral activity against Vaccinia virus. It is filed as functional. The note with it: Orthopoxvirus vaccinia; read-out: ED50 (the source's name).
A further data set deals with Human alphaherpesvirus 1. Nature of the data set: Effective dose required for antiviral activity against HSV-1 virus. The note with it: read-out: ED50 (the source's name). It is filed as functional. Summed up: as §1

Structures are written as SMILES. Converted amounts (≈) assume the structure as drawn.

Take `CCOC(=O)/C=C/c1cc(C(=O)c2ccc(F)cc2)cn1C`: the EC50 in data set [1] turned out to be 50 µg/mL (≈ 166 µM); in the data set with unidentified adenovirus, 50 µg/mL (≈ 166 µM); in data set [3], 10 µg/mL (≈ 33.2 µM); in the data set with Vaccinia virus, 10 µg/mL (≈ 33.2 µM); with Human alphaherpesvirus 1, 10 µg/mL (≈ 33.2 µM). Besides, the CC50 in data set [2] is 15 µg/mL (≈ 49.8 µM). For the same compound, the MNTD in the data set with Vero was determined as 4 µg/mL.

On to `Cn1cc(C(=O)c2ccccc2)cc1/C=C/C(=O)NO`, for which the EC50 (in data set [1]; with unidentified adenovirus; in data set [3]; in the data set on Vaccinia virus; in the data set on Human alphaherpesvirus 1) was greater than 30 µg/mL each time. Further, the CC50 in data set [2] was 30 µg/mL (≈ 111 µM). Also, the MNTD in the data set with Vero came out at 15 µg/mL.

As for `Cn1cc(C(=O)c2ccc([N+](=O)[O-])cc2)cc1/C=C/C(=O)NO`, the EC50 is greater than 50 µg/mL in data set [1]; 25 µg/mL (≈ 79.3 µM) with unidentified adenovirus; 25 µg/mL (≈ 79.3 µM) in data set [3]; 15 µg/mL (≈ 47.6 µM) in the data set on Vaccinia virus; 15 µg/mL (≈ 47.6 µM) with Human alphaherpesvirus 1. The CC50 in data set [2] is 30 µg/mL (≈ 95.2 µM). The compound further returned an MNTD in the data set with Vero of 15 µg/mL.

Turning to `CCOC(=O)/C=C/c1cc(C(=O)c2ccc(OC)cc2)cn1C`, the EC50 stood at 15 µg/mL (≈ 47.9 µM) in data set [1]; 4 µg/mL (≈ 12.8 µM) in the data set on unidentified adenovirus; 8 µg/mL (≈ 25.5 µM) in data set [3]; 20 µg/mL (≈ 63.8 µM) in the data set with Vaccinia virus; 15 µg/mL (≈ 47.9 µM) with Human alphaherpesvirus 1. Besides, in data set [2], the CC50 worked out at 15 µg/mL (≈ 47.9 µM). The MNTD in the data set with Vero is 8 µg/mL.

Regarding `CN(C)c1ccc(C(=O)c2cc(/C=C/C(=O)O)n(C)c2)cc1`, the EC50 is greater than 500 µg/mL in data set [1]; 125 µg/mL (≈ 419 µM) with unidentified adenovirus; greater than 250 µg/mL in data set [3]; greater than 250 µg/mL in the data set on Vaccinia virus; greater than 250 µg/mL in the data set with Human alphaherpesvirus 1. The CC50 in data set [2] was greater than 250 µg/mL. The compound also showed an MNTD in the data set on Vero of 125 µg/mL.

As to `Cn1cc(C(=O)c2ccc(F)cc2)cc1/C=C/C(=O)O`, the EC50 in data set [1] is greater than 50 µg/mL; in the data set on unidentified adenovirus it was 50 µg/mL (≈ 183 µM); in data set [3] it was 30 µg/mL (≈ 110 µM); in the data set on Vaccinia virus, 100 µg/mL (≈ 366 µM); in the data set with Human alphaherpesvirus 1, 60 µg/mL (≈ 220 µM). In addition, in data set [2], the CC50 is 60 µg/mL (≈ 220 µM). In addition, in the data set with Vero, the MNTD was found to be 15 µg/mL.

Turning to `CCOC(=O)/C=C/c1cc(C(=O)c2ccc(Cl)cc2)cn1C`, the EC50 is greater than 1000 µg/mL in data set [1]; 30 µg/mL (≈ 94.4 µM) in the data set with unidentified adenovirus; greater than 500 µg/mL in data set [3]; 500 µg/mL (≈ 1570 µM) with Vaccinia virus; 350 µg/mL (≈ 1100 µM) with Human alphaherpesvirus 1. Further, the CC50 in data set [2] turned out to be 500 µg/mL (≈ 1570 µM). The same compound had an MNTD in the data set on Vero of 250 µg/mL.

As to `Cn1cc(C(=O)c2ccc(F)cc2)cc1/C=C/C(=O)NO`, the EC50 in data set [1] is greater than 50 µg/mL; with unidentified adenovirus, greater than 50 µg/mL; in data set [3] it was 12 µg/mL (≈ 41.6 µM); with Vaccinia virus, 15 µg/mL (≈ 52 µM); in the data set with Human alphaherpesvirus 1 it was 10 µg/mL (≈ 34.7 µM). Further, the CC50 in data set [2] is 15 µg/mL (≈ 52 µM). This compound came in with an MNTD with Vero of 8 µg/mL.

For `Cn1cc(C(=O)c2ccc(Cl)cc2)cc1/C=C/C(=O)NO`, the EC50 in data set [1] is greater than 30 µg/mL; in the data set on unidentified adenovirus it was 15 µg/mL (≈ 49.2 µM); in data set [3] it was 20 µg/mL (≈ 65.6 µM); in the data set on Vaccinia virus it was 30 µg/mL (≈ 98.4 µM); with Human alphaherpesvirus 1, 30 µg/mL (≈ 98.4 µM). For the same compound, in data set [2], the CC50 is 30 µg/mL (≈ 98.4 µM). In the data set with Vero, this compound had an MNTD of 15 µg/mL.

`CCOC(=O)/C=C/c1cc(C(=O)c2ccc([N+](=O)[O-])cc2)cn1C`: the CC50 in data set [2] came to 8 µg/mL (≈ 24.4 µM). In addition, the MNTD in the data set with Vero stood at 2 µg/mL. Besides, the EC50 in data set [3] turned out to be 60 µg/mL (≈ 183 µM); with Vaccinia virus it was 60 µg/mL (≈ 183 µM); in the data set with Human alphaherpesvirus 1 it was 125 µg/mL (≈ 381 µM).

`CCOC(=O)/C=C/c1cc(C(=O)c2ccccc2)cn1C`: the EC50 (in data set [1]; in the data set on unidentified adenovirus; in data set [3]; in the data set on Vaccinia virus; in the data set with Human alphaherpesvirus 1) was 30 µg/mL (≈ 106 µM) in each case. The CC50 in data set [2] was 4 µg/mL (≈ 14.1 µM). This compound came in with an MNTD in the data set with Vero of 2 µg/mL.

With `Cc1ccc(C(=O)c2ccn(/C=C/C(=O)O)c2)cc1`, the EC50 is greater than 125 µg/mL in data set [1]; 60 µg/mL (≈ 235 µM) with unidentified adenovirus; 8 µg/mL (≈ 31.3 µM) in data set [3]; 100 µg/mL (≈ 392 µM) with Vaccinia virus; 100 µg/mL (≈ 392 µM) in the data set with Human alphaherpesvirus 1. In addition, the CC50 in data set [2] stood at 125 µg/mL (≈ 490 µM). Moreover, the MNTD with Vero is 30 µg/mL.

`Cn1cc(C(=O)c2ccc(-n3ccnc3)cc2)cc1/C=C/C(=O)O`: the EC50 in data set [1] is 250 µg/mL (≈ 778 µM); in the data set with unidentified adenovirus it was 250 µg/mL (≈ 778 µM); in data set [3], 250 µg/mL (≈ 778 µM); with Vaccinia virus it was greater than 250 µg/mL; in the data set with Human alphaherpesvirus 1, greater than 250 µg/mL. The CC50 in data set [2] is greater than 250 µg/mL. The compound also returned an MNTD with Vero of 125 µg/mL.

Turning to `Cn1cc(C(=O)c2ccc(N)cc2)cc1/C=C/C(=O)O`, the EC50 in data set [1] was greater than 1000 µg/mL; in the data set with unidentified adenovirus, 1000 µg/mL (≈ 3700 µM); in data set [3] it was 250 µg/mL (≈ 925 µM); with Vaccinia virus, 1000 µg/mL (≈ 3700 µM); with Human alphaherpesvirus 1 it was greater than 1000 µg/mL. Besides, the CC50 in data set [2] was greater than 1000 µg/mL. In the data set with Vero, this compound gave an MNTD greater than 1000 µg/mL.

As for `COc1ccc(C(=O)c2cc(/C=C/C(=O)O)n(C)c2)cc1`, the EC50 is 1000 µg/mL (≈ 3510 µM) in data set [1]; 250 µg/mL (≈ 876 µM) with unidentified adenovirus; 350 µg/mL (≈ 1230 µM) in data set [3]; 500 µg/mL (≈ 1750 µM) in the data set with Vaccinia virus; greater than 500 µg/mL in the data set with Human alphaherpesvirus 1. Further, the CC50 in data set [2] is greater than 500 µg/mL. For the same compound, in the data set with Vero, the MNTD is 500 µg/mL.

In the case of `Cn1cc(C(=O)c2ccc([N+](=O)[O-])cc2)cc1/C=C/C(=O)O`, the EC50 in data set [1] was greater than 100 µg/mL; with unidentified adenovirus it was 50 µg/mL (≈ 167 µM); in data set [3], 50 µg/mL (≈ 167 µM); in the data set with Vaccinia virus, 15 µg/mL (≈ 50 µM); in the data set with Human alphaherpesvirus 1 it was 50 µg/mL (≈ 167 µM). The CC50 in data set [2] was 60 µg/mL (≈ 200 µM). The MNTD in the data set with Vero stood at 15 µg/mL.

On to `Cn1cc(C(=O)c2ccccc2)cc1/C=C/C(=O)O`, for which the EC50 in data set [1] was 500 µg/mL (≈ 1960 µM); in the data set on unidentified adenovirus, 250 µg/mL (≈ 979 µM); in data set [3] it was 250 µg/mL (≈ 979 µM); with Vaccinia virus, greater than 500 µg/mL; with Human alphaherpesvirus 1, greater than 500 µg/mL. Besides, the CC50 in data set [2] is greater than 250 µg/mL. This compound had an MNTD in the data set with Vero of 250 µg/mL.

`CCOC(=O)/C=C/c1cc(C(=O)c2ccc(N(C)C)cc2)cn1C`: the EC50 was determined as 8 µg/mL (≈ 24.5 µM) in data set [1]; 15 µg/mL (≈ 46 µM) with unidentified adenovirus; 8 µg/mL (≈ 24.5 µM) in data set [3]; 15 µg/mL (≈ 46 µM) with Vaccinia virus; 15 µg/mL (≈ 46 µM) in the data set on Human alphaherpesvirus 1. For the same compound, the CC50 in data set [2] stood at 4 µg/mL (≈ 12.3 µM). Moreover, the MNTD in the data set on Vero was 2 µg/mL.

As to `CCOC(=O)/C=C/c1cc(C(=O)c2ccc(-n3ccnc3)cc2)cn1C`, the EC50 in data set [1] was 500 µg/mL (≈ 1430 µM); with unidentified adenovirus, 15 µg/mL (≈ 42.9 µM); in data set [3], 30 µg/mL (≈ 85.9 µM); in the data set on Vaccinia virus, greater than 500 µg/mL; in the data set on Human alphaherpesvirus 1, 500 µg/mL (≈ 1430 µM). Besides, in data set [2], the CC50 was found to be 30 µg/mL (≈ 85.9 µM). This compound also had an MNTD with Vero of 15 µg/mL.

For the compound `Cn1cc(C(=O)c2ccc(Cl)cc2)cc1/C=C/C(=O)O`, the EC50 in data set [1] is 250 µg/mL (≈ 863 µM); in the data set on unidentified adenovirus it was greater than 500 µg/mL; in data set [3], greater than 250 µg/mL; with Vaccinia virus it was 100 µg/mL (≈ 345 µM); in the data set on Human alphaherpesvirus 1, 500 µg/mL (≈ 1730 µM). Also, the CC50 in data set [2] is 125 µg/mL (≈ 431 µM). In the data set on Vero, this compound displayed an MNTD of 30 µg/mL.

Regarding `Nc1nc2c(ncn2COCCO)c(=O)[nH]1` [ACYCLOVIR], the EC50 in data set [1] was greater than 40 µg/mL; in data set [3], 40 µg/mL (≈ 178 µM); with Vaccinia virus, greater than 110 µg/mL; in the data set with Human alphaherpesvirus 1, 0.02 µg/mL (≈ 0.0888 µM). Further, the CC50 in data set [2] is 240 µg/mL (≈ 1070 µM). The MNTD with Vero turned out to be 40 µg/mL.

`Nc1ncnc2c1ncn2[C@@H]1O[C@H](CO)[C@@H](O)[C@@H]1O` [VIDARABINE]: the EC50 was greater than 10 µg/mL in data set [1], 40 µg/mL (≈ 150 µM) in data set [3], 16 µg/mL (≈ 59.9 µM) in the data set with Vaccinia virus and 10 µg/mL (≈ 37.4 µM) in the data set on Human alphaherpesvirus 1. Moreover, in data set [2], the CC50 was 10 µg/mL (≈ 37.4 µM). Moreover, in the data set on Vero, the MNTD was 6 µg/mL.
